Laboratory results published in ChEMBL document CHEMBL1123923, “Steroidal silicon side-chain analogues as potential antifertility agents” (1987).

Experiments:
[1] = target: T1, Estrogen receptor (Rattus norvegicus) (UniProt P06211+Q62986); experiment: Oral estrogenic activity in 21 day old immature ovariectomized rats at 1000 ug; type: functional
In short: (§1)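 Rats dosed orally with compound suspended in 0.5% (carboxymethyl)cellulose, 10 animals per dose, daily for 4 days starting on the day of ovariectomy. Autopsy on the day after the last dose. Read-outs were the increase in uterine weight and cornification of vaginal smears, taken from animals with open vaginas, compared against a standard estrogen.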

Rattus norvegicus [2] = species: Rattus norvegicus; experiment: Antifertility activity measured as minimum protective dose for prevention of pregnancy in rats; type: functional; parameters: unit not given here
In short: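 Oral dosing in adult cycling female rats selected in the proestrous phase, 10 animals per dose, with treatment starting on the day of proestrus.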

[3] = target: T1, Estrogen receptor (Rattus norvegicus); experiment: Oral estrogenic activity in 21 day old immature ovariectomized rats at 500 ug; type: functional; in short: as §1
[4] = target: T1, Estrogen receptor (Rattus norvegicus); experiment: Oral estrogenic activity in 21 day old immature ovariectomized rats at 200 ug; type: functional; in short: as §1
[5] = target: T1, Estrogen receptor (Rattus norvegicus)
Rattus norvegicus [6] = species: Rattus norvegicus; experiment: Separation of antifertility from estrogenic activity in rats was measured; type: functional

SMILES: CCCC[Si](C=C[C@]1(O)CC[C@H]2[C@@H]3CCc4cc(O)ccc4[C@H]3CC[C@@]21C)(CCCC)CCCC
- Estrogenic potency [1]: 0
- Antifertility potency (Rattus norvegicus [2]): 0

SMILES: C=C([C@]1(O)CC[C@H]2[C@@H]3CCc4cc(O)ccc4[C@H]3CC[C@@]21C)[Si](CCCC)(CCCC)CCCC
- Estrogenic potency [3]: 0
- Antifertility potency (Rattus norvegicus [2]): 0

SMILES: CCC(C#C[C@]1(O)CC[C@H]2[C@@H]3CCc4cc(O)ccc4[C@H]3CC[C@@]21C)(CC)CC
- Estrogenic potency [1]: 0
- Antifertility potency (Rattus norvegicus [2]): 0

SMILES: C=C([C@]1(O)CC[C@H]2[C@@H]3CCc4cc(O)ccc4[C@H]3CC[C@@]21C)[Si](c1ccccc1)(c1ccccc1)c1ccccc1
- Antifertility potency (Rattus norvegicus [2]): 0
- Estrogenic potency [4]: 0

SMILES: C[C@]12CC[C@@H]3c4ccc(O)cc4CC[C@H]3[C@@H]1CC[C@@]2(O)/C=C/[Si](c1ccccc1)(c1ccccc1)c1ccccc1
- Antifertility potency (Rattus norvegicus [2]): 0
- Estrogenic potency [4]: 0

SMILES: CCC(C)[Si](C#C[C@]1(O)CC[C@H]2[C@@H]3CCc4cc(O)ccc4[C@H]3CC[C@@]21C)(CC)CC (stereo partly drawn)
- Estrogenic potency [5]: 57
- Antifertility potency (Rattus norvegicus [2]): 300
- Separation (Rattus norvegicus [6]): 5

SMILES: CCCCCC[Si](C#C[C@]1(O)CC[C@H]2[C@@H]3CCc4cc(O)ccc4[C@H]3CC[C@@]21C)(CC)CC
- Estrogenic potency [5]: 5.2
- Antifertility potency (Rattus norvegicus [2]): 15
- Separation (Rattus norvegicus [6]): 3

SMILES: CCC[Si](C#C[C@]1(O)CC[C@H]2[C@@H]3CCc4cc(O)ccc4[C@H]3CC[C@@]21C)(CC)CC
- Estrogenic potency [5]: 39
- Antifertility potency (Rattus norvegicus [2]): 300
- Separation (Rattus norvegicus [6]): 8

SMILES: CC[Si](O)(C#C[C@]1(O)CC[C@H]2[C@@H]3CCc4cc(O)ccc4[C@H]3CC[C@@]21C)CC
- Estrogenic potency [5]: 11
- Antifertility potency (Rattus norvegicus [2]): 300
- Separation (Rattus norvegicus [6]): 27

SMILES: CC[Si](C#C[C@]1(O)CC[C@H]2[C@@H]3CCc4cc(O)ccc4[C@H]3CC[C@@]21C)(CC)C(C)C
- Estrogenic potency [5]: 30
- Antifertility potency (Rattus norvegicus [2]): 300
- Separation (Rattus norvegicus [6]): 10

SMILES: CC(C)[Si](C)(C)C#C[C@]1(O)CC[C@H]2[C@@H]3CCc4cc(O)ccc4[C@H]3CC[C@@]21C
- Estrogenic potency [5]: 15
- Antifertility potency (Rattus norvegicus [2]): 300
- Separation (Rattus norvegicus [6]): 20
